Measurements from ChEMBL document CHEMBL1140447, “Synthesis and antimuscarinic properties of quinuclidin-3-yl 1,2,3,4-tetrahydroisoquinoline-2-carboxylate derivatives as novel muscarinic receptor antagonists” (J Med Chem, 2005).
Several values for one entry are separate records, joined by “and”; a condition that tells them apart may be missing. Identical values can stand only once.

target: T1, Muscarinic acetylcholine receptor M2 (Rattus norvegicus, UniProt P10980); assay: Binding affinity for rat heart muscarinic acetylcholine receptor M2 using [3H]quinuclidinyl benzilate; conditions: not given
T1 sequence (P10980 whole entry): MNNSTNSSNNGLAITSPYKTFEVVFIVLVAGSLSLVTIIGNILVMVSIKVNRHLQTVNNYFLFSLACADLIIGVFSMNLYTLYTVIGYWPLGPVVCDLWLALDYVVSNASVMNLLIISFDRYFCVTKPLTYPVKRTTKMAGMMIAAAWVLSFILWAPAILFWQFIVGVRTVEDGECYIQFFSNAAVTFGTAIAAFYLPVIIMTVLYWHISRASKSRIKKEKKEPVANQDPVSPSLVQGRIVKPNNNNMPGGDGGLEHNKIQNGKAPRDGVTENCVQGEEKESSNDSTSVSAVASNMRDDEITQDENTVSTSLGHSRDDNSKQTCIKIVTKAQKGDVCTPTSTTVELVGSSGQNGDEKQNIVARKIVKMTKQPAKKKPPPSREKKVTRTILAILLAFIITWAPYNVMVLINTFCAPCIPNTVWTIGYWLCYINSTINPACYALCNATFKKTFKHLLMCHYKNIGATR

Question: Which Ki does the source give for `O=C(O[C@H]1CN2CCC1CC2)N1CCc2ccccc2[C@H]1c1ccccc1` here?
Answer: The Ki was 8.7 nM.

Question: How did the Ki turn out when `O=C(NC(c1ccccc1)c1ccccc1)OC1CN2CCC1CC2` (configuration not stated) was run?
Answer: Its Ki is 6.8 nM.

Question: How did the Ki turn out when `O=C(O[C@H]1CN2CCC1CC2)N1CC(O)c2ccccc2C1c1ccccc1` (some centres not stated) was run?
Answer: The Ki was 1800 nM and 480 nM.

Question: With `O=C(O[C@H]1CN2CCC1CC2)N1Cc2ccccc2C(c2ccccc2)C1` (some centres not stated) as the compound, how does the Ki read?
Answer: The Ki was over 1000 nM.

Question: How did the Ki turn out when `O=C(O[C@H]1CN2CCC1CC2)N1Cc2ccccc2C1c1ccccc1` (some centres not stated) was run?
Answer: The Ki was 440 nM.

Question: With `O=C(O[C@H]1CN2CCC1CC2)N1CCc2ccccc2C1c1cccs1` (some centres not stated) as the compound, how does the Ki read?
Answer: The Ki was 13 nM and 93 nM.

Question: For `O=C(O[C@H]1CN2CCC1CC2)N1CCc2ccccc2C1C1CCCCC1` (some centres not stated), which Ki is on record?
Answer: Its Ki is 22 nM and 39 nM.

Question: With `O=C(O[C@H]1CN2CCC1CC2)N1CCc2ccccc2C1c1ccccc1` (some centres not stated) as the compound, how does the Ki read?
Answer: The Ki was 28 nM.

Question: For `O=C(O[C@@H]1CN2CCC1CC2)N1CCc2ccccc2[C@H]1c1ccccc1`, which Ki is on record?
Answer: Its Ki is 1600 nM.

Question: With `O=C(O[C@@H]1CN2CCC1CC2)N1CCc2ccccc2[C@@H]1c1ccccc1` as the compound, how does the Ki read?
Answer: The Ki was 3500 nM.

Question: `O=C(O[C@H]1CN2CCC1CC2)N1C[C@H](O)c2ccccc2[C@H]1c1ccccc1` was tested. Which Ki did it give?
Answer: The Ki was 1700 nM.

Question: With `O=C(O[C@H]1CN2CCC1CC2)N1C[C@@H](O)c2ccccc2[C@@H]1c1ccccc1` as the compound, how does the Ki read?
Answer: The Ki was 850 nM.

Question: `O=C(O[C@H]1CN2CCC1CC2)N1CCc2ccccc2C1c1ccsc1` (single isomer, unassigned; 12a) was tested. Which Ki did it give?
Answer: Its Ki is 15 nM.

Question: How did the Ki turn out when `O=C(O[C@H]1CN2CCC1CC2)N1CCc2ccccc2C1c1ccsc1` (single isomer, unassigned; 12b) was run?
Answer: The Ki was 110 nM.

Question: Which Ki does the source give for `O=C(O[C@H]1CN2CCC1CC2)N1CCc2ccccc2[C@@H]1c1ccccc1` [SOLIFENACIN] here?
Answer: The Ki was 120 nM.

test system: Rattus norvegicus; assay: M2 antagonism measured as effect (i.v.) on oxotremorine induced bradycardia in pithed rats; assay type: functional; conditions: not given
Method in brief: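 Bradycardia was evoked in pithed rats by an iv oxotremorine dose–response challenge, with compounds given 15 min beforehand. DR10 is the compound dose that shifts the oxotremorine curve 10-fold to the right. Values are reported with 95% confidence limits.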

Question: For `CCN(CC)CC#CCOC(=O)C(O)(c1ccccc1)C1CCCCC1` (configuration not stated) [OXYBUTYNIN], which DR10 is on record?
Answer: Its DR10 is 1.6 mg/kg.

Question: `O=C(O[C@H]1CN2CCC1CC2)N1CCc2ccccc2[C@@H]1c1ccccc1` [SOLIFENACIN] was tested. Which DR10 did it give?
Answer: The DR10 was 4.2 mg/kg.

test system: Rattus norvegicus; assay: Intravenous dose required to inhibit rhythmic contraction of urinary bladder in urethane (1.0 g/kg s.c.) anesthetized female wistar rats; assay type: functional; conditions: not given
Method in brief: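 Each rat received escalating intravenous doses, giving a dose–response curve per animal. The fall in intravesical pressure was read 5–10 min after each dose. ED30 is the dose that cut peak intravesical pressure by 30%. Values are means ± SEM.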

Question: How did the ED30 turn out when `CCN(CC)CC#CCOC(=O)C(O)(c1ccccc1)C1CCCCC1` (configuration not stated) [OXYBUTYNIN] was run?
Answer: Its ED30 is 0.2 mg/kg.

same assay, conditions: Rattus norvegicus; read-out: ED30

Question: For `O=C(O[C@H]1CN2CCC1CC2)N1CCc2ccccc2[C@H]1c1ccccc1`, which ED30 is on record?
Answer: Its ED30 is 0.036 mg/kg.

Question: How did the ED30 turn out when `O=C(O[C@H]1CN2CCC1CC2)N1CCc2ccccc2C1c1ccsc1` (single isomer, unassigned; 12a) was run?
Answer: Its ED30 is 0.016 mg/kg.

Question: Which ED30 does the source give for `O=C(O[C@H]1CN2CCC1CC2)N1CCc2ccccc2C1c1ccsc1` (single isomer, unassigned; 12b) here?
Answer: Its ED30 is 0.24 mg/kg.

Question: For `NC(=O)C(c1ccccc1)(c1ccccc1)[C@@H]1CCN(CCc2ccc3c(c2)CCO3)C1` [DARIFENACIN], which ED30 is on record?
Answer: The ED30 was 0.058 mg/kg.

Question: For `CCN(CC)CC#CCOC(=O)C(O)(c1ccccc1)C1CCCCC1` (configuration not stated) [OXYBUTYNIN], which ED30 is on record?
Answer: The ED30 was 0.2 mg/kg.

Question: `O=C(O[C@H]1CN2CCC1CC2)N1CCc2ccccc2[C@@H]1c1ccccc1` [SOLIFENACIN] was tested. Which ED30 did it give?
Answer: The ED30 was 0.18 mg/kg.

Question: For `Cc1ccc(O)c([C@H](CCN(C(C)C)C(C)C)c2ccccc2)c1` [TOLTERODINE], which ED30 is on record?
Answer: Its ED30 is 0.06 mg/kg.

test system: Rattus norvegicus; assay: M1 antagonism measured as effect (i.v.) on McN-A343 induced pressor response in pithed rats; assay type: functional; conditions: iv, read-out: ID50 (the source's name)
Method in brief: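 Compounds were given iv 15 min before McN-A343 (3 μmol/kg iv) in pithed rats, with the pressor response recorded.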

Question: For `CCN(CC)CC#CCOC(=O)C(O)(c1ccccc1)C1CCCCC1` (configuration not stated) [OXYBUTYNIN], which ED50 is on record?
Answer: Its ED50 is 1.1 mg/kg.

Question: `O=C(O[C@H]1CN2CCC1CC2)N1CCc2ccccc2[C@@H]1c1ccccc1` [SOLIFENACIN] was tested. Which ED50 did it give?
Answer: The ED50 was 2.8 mg/kg.

test system: Rattus norvegicus; assay: Intravenous dose required to inhibit oxotremorine induced salivary secretion in urethane ([…] i.p.) anesthetized male wistar rats; assay type: functional; conditions: not given

Question: How did the ID50 turn out when `CCN(CC)CC#CCOC(=O)C(O)(c1ccccc1)C1CCCCC1` (configuration not stated) [OXYBUTYNIN] was run?
Answer: The ID50 was 0.17 mg/kg.

same assay, conditions: Rattus norvegicus; read-out: ID50 (the source's name)

Question: Which ED50 does the source give for `O=C(O[C@H]1CN2CCC1CC2)N1CCc2ccccc2[C@H]1c1ccccc1` here?
Answer: Its ED50 is 0.12 mg/kg.

Question: With `O=C(O[C@H]1CN2CCC1CC2)N1CCc2ccccc2C1c1ccsc1` (single isomer, unassigned; 12a) as the compound, how does the ED50 read?
Answer: The ED50 was 0.11 mg/kg.

Question: For `O=C(O[C@H]1CN2CCC1CC2)N1CCc2ccccc2C1c1ccsc1` (single isomer, unassigned; 12b), which ED50 is on record?
Answer: The ED50 was 1.3 mg/kg.

Question: Which ED50 does the source give for `NC(=O)C(c1ccccc1)(c1ccccc1)[C@@H]1CCN(CCc2ccc3c(c2)CCO3)C1` [DARIFENACIN] here?
Answer: The ED50 was 0.11 mg/kg.

Question: For `CCN(CC)CC#CCOC(=O)C(O)(c1ccccc1)C1CCCCC1` (configuration not stated) [OXYBUTYNIN], which ED50 is on record?
Answer: The ED50 was 0.17 mg/kg.

Question: `O=C(O[C@H]1CN2CCC1CC2)N1CCc2ccccc2[C@@H]1c1ccccc1` [SOLIFENACIN] was tested. Which ED50 did it give?
Answer: The ED50 was 2.1 mg/kg.

Question: How did the ED50 turn out when `Cc1ccc(O)c([C@H](CCN(C(C)C)C(C)C)c2ccccc2)c1` [TOLTERODINE] was run?
Answer: Its ED50 is 0.26 mg/kg.

species on record: Rattus norvegicus; assay: Selectivity index calculated as ID50/ED30; conditions: not given

Question: With `NC(=O)C(c1ccccc1)(c1ccccc1)[C@@H]1CCN(CCc2ccc3c(c2)CCO3)C1` [DARIFENACIN] as the compound, how does the Selectivity index read?
Answer: Its Selectivity index is 1.9.

Question: `Cc1ccc(O)c([C@H](CCN(C(C)C)C(C)C)c2ccccc2)c1` [TOLTERODINE] was tested. Which Selectivity index did it give?
Answer: The Selectivity index was 4.3.
